Laboratory results taken from ChEMBL document CHEMBL2424628, “Discovery of potent and selective nonsteroidal indazolyl amide glucocorticoid receptor agonists” (Bioorg Med Chem Lett, 2013).

Legend:
Glucocorticoid receptor [1] = target: T1, Glucocorticoid receptor (Homo sapiens, UniProt P04150); test: Agonist activity at glucocorticoid receptor in human A549 cells assessed as inhibition of PMA-induced AP-1 activation by luciferase reporter gene assay; assay type: cell-based
T1 sequence (P04150 whole entry): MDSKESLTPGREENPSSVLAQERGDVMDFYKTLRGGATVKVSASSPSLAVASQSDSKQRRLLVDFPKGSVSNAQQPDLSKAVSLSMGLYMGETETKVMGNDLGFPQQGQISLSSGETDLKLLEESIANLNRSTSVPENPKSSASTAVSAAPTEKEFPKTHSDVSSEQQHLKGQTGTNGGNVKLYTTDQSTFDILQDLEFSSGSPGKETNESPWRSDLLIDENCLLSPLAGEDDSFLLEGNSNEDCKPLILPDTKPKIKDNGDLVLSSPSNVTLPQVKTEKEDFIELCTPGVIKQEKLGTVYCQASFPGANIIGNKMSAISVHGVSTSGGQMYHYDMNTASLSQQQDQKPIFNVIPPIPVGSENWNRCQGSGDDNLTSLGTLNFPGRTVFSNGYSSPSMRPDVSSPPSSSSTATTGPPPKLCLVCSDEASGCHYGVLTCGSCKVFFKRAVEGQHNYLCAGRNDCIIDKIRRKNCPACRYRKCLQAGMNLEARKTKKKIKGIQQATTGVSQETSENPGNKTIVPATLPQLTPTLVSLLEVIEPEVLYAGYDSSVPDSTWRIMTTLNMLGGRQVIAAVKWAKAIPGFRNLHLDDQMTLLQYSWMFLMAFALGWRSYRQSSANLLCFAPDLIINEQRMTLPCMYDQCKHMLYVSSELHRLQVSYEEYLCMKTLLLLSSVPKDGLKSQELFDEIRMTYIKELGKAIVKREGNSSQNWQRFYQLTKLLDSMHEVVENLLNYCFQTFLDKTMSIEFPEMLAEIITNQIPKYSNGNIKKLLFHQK

[2] = target: T2, Glucocorticoid receptor (Homo sapiens) (UniProt P04150); test: Agonist activity at glucocorticoid receptor in human A549 cells assessed as inhibition of PMA-induced AP-1 activation by luciferase reporter gene assay relative to dexamethasone; assay type: cell-based
T2 sequence (whole entry): T1 sequence (P04150 whole entry)
Outline: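 A549 lung epithelial cells stably carrying a luciferase reporter with 5 copies of the AP-1 response element; AP-1 induced with PMA (15 ng/ml). Compound inhibition of induction read as decreased luciferase. […] Means of two or more experiments in triplicate.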

[3] = target: T2, Glucocorticoid receptor (Homo sapiens); test: Transactivation of glucocorticoid receptor ligand binding domain (unknown origin) transfected in human HeLa cells assessed as activation of NP-1 by GAL4 luciferase reporter gene assay relative to dexamethasone; assay type: cell-based
Outline: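 HeLa line (NP-1) stably transfected with a GR ligand binding domain chimera in a GAL4 luciferase reporter system, run in agonist mode. Direct GR-LBD activation read as increased luciferase activity. Means of two or more experiments in triplicate.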

Glucocorticoid receptor [4] = target: T1, Glucocorticoid receptor; test: Transactivation of glucocorticoid receptor ligand binding domain (unknown origin) transfected in human HeLa cells assessed as activation of NP-1 by GAL4 luciferase reporter gene assay; assay type: cell-based
Glucocorticoid receptor [5] = target: T1, Glucocorticoid receptor; test: Binding affinity to glucocorticoid receptor (unknown origin) by fluorescence polarization assay
Glucocorticoid receptor [6] = target: T1, Glucocorticoid receptor; test: Agonist activity at glucocorticoid receptor in human A549 cells assessed as inhibition of IL-1beta-induced NF-kappaB dependent E-selectin activation by luciferase reporter gene assay; assay type: cell-based
[7] = target: T2, Glucocorticoid receptor (Homo sapiens); test: Agonist activity at glucocorticoid receptor in human A549 cells assessed as inhibition of IL-1beta-induced NF-kappaB dependent E-selectin activation by luciferase reporter gene assay relative to dexamethasone; assay type: cell-based

Structure (SMILES) | EC50 (Glucocorticoid receptor [1]) | Efficacy [2] | Efficacy [3] | EC50 (Glucocorticoid receptor [4]) | Ki (Glucocorticoid receptor [5]) | EC50 (Glucocorticoid receptor [6]) | Efficacy [7]
CC(C)(Cc1ccc2c(cnn2-c2ccc(F)cc2)c1)C(=O)Nc1nncs1 | 4320 nM | 36% | – | – | – | – | –
CC(C)(C(=O)Nc1nccs1)[C@H](c1ccccc1)c1ccc2c(cnn2-c2ccc(F)cc2)c1 | 400 nM | 56% | 59% | 435 nM | 7.9 nM | 58 nM | 81%
CC(C)(C(=O)Nc1nncs1)[C@@H](c1ccccc1)c1ccc2c(cnn2-c2cccnc2)c1 | 19 nM | 74% | 57% | 132 nM | 0.9 nM | 19 nM | 77%
CC(C)(C(=O)Nc1nncs1)[C@H](c1ccccc1)c1ccc2c(cnn2-c2cccnc2)c1 | 349 nM | 58% | – | > 10000 nM | 4 nM | 185 nM | 35%
CC(C)(C(=O)Nc1nncs1)[C@@H](c1ccccc1)c1ccc2[nH]ncc2c1 | 24 nM | 79% | 41% | 208 nM | 2.7 nM | 15 nM | 77%
CC(C)(C(=O)Nc1nncs1)[C@H](c1ccccc1)c1ccc2[nH]ncc2c1 | 617 nM | 35% | < 30% | > 10000 nM | 13 nM | > 5000 nM | < 30%
CC(C)(C(=O)Nc1nccs1)[C@@H](c1ccccc1)c1ccc2c(cnn2-c2ccc(F)cc2)c1 | 1.4 nM | 92% | 94% | 7.6 nM | 6 nM | 0.5 nM | 97%
CC(C)(C(=O)Nn1nccn1)C(c1ccccc1)c1ccc2c(cnn2-c2ccc(F)cc2)c1 (racemic) | 17 nM | 73% | – | – | 11 nM | – | –
CC(C)(C(=O)Nn1ncnn1)C(c1ccccc1)c1ccc2c(cnn2-c2ccc(F)cc2)c1 (racemic) | > 10000 nM | – | – | – | 17 nM | – | –
Cc1cnc(NC(=O)C(C)(C)C(c2ccccc2)c2ccc3c(cnn3-c3ccc(F)cc3)c2)s1 (racemic) | 49 nM | 48% | – | – | – | – | –
Cc1nnc(NC(=O)C(C)(C)C(c2ccccc2)c2ccc3c(cnn3-c3ccc(F)cc3)c2)s1 (racemic) | 141 nM | 56% | – | – | – | – | –
CC(C)(C(=O)Nc1nncs1)C(c1ccccc1)c1ccc2c(cnn2CCCO)c1 (racemic) | 1020 nM | 45% | – | – | 17 nM | – | –
CC(C)(C(=O)Nc1nncs1)C(c1ccccc1)c1ccc2c(cnn2Cc2ccccc2)c1 (racemic) | 1930 nM | 62% | – | – | – | – | –
CC(C)(C(=O)Nc1nncs1)C(c1ccccc1)c1ccc2c(cnn2CCc2ccccc2)c1 (racemic) | > 10000 nM | < 30% | – | – | 46 nM | – | –
CCC(c1ccc2c(cnn2-c2ccc(F)cc2)c1)C(C)(C)C(=O)Nc1nccs1 (racemic) | 87 nM | 62% | – | – | – | – | –
CC(C)C(c1ccc2c(cnn2-c2ccc(F)cc2)c1)C(C)(C)C(=O)Nc1nncs1 (racemic) | 81 nM | 29% | – | – | – | – | –
CC(C)(C(=O)Nc1nncs1)C(Cc1ccccc1)c1ccc2c(cnn2-c2ccc(F)cc2)c1 (racemic) | 705 nM | 37% | – | – | – | – | –
CC(C)(C(=O)Nc1nccs1)C(c1ccc2c(cnn2-c2ccc(F)cc2)c1)C1CCCC1 (racemic) | 82 nM | 47% | – | – | – | – | –
CC(C)(C(=O)Nc1nccs1)C(c1ccc2c(cnn2-c2ccc(F)cc2)c1)C1CCCCC1 (racemic) | 66 nM | 55% | – | – | 18 nM | – | –
CC(C)(C(=O)Nc1ccsc1)C(c1ccccc1)c1ccc2c(cnn2-c2ccc(F)cc2)c1 (racemic) | 73 nM | 68% | – | – | – | – | –
CC(C)(C(=O)Nc1nncs1)C(c1ccccc1)c1ccc2c(cnn2-c2ccc(Cl)cc2)c1 (racemic) | 23 nM | 96% | 55% | 256 nM | – | 10 nM | 84%

Structure (SMILES) | EC50 (Glucocorticoid receptor [1]) | Efficacy [2] | Efficacy [3] | EC50 (Glucocorticoid receptor [4]) | Ki (Glucocorticoid receptor [5]) | EC50 (Glucocorticoid receptor [6]) | Efficacy [7]
CC(C)(C(=O)Nc1nncs1)C(c1ccccc1)c1ccc2c(cnn2-c2ccc(Br)cc2)c1 (racemic) | 956 nM | < 30% | – | – | – | – | –
CC(C)(C(=O)Nc1nncs1)C(c1ccccc1)c1ccc2c(cnn2-c2ccccn2)c1 (racemic) | 127 nM | 62% | – | – | – | – | –
CC(C)(C(=O)Nc1nncs1)C(c1ccccc1)c1ccc2c(cnn2-c2ccncc2)c1 (racemic) | 106 nM | 56% | < 30% | > 10000 nM | 1.9 nM | 78 nM | 56%
COc1cccc(-n2ncc3cc(C(c4ccccc4)C(C)(C)C(=O)Nc4nncs4)ccc32)c1 (racemic) | 1200 nM | < 30% | < 30% | > 10000 nM | – | – | –
COc1ccc(-n2ncc3cc(C(c4ccccc4)C(C)(C)C(=O)Nc4nncs4)ccc32)cc1 (racemic) | 56 nM | 76% | < 30% | > 10000 nM | – | 143 nM | 62%
CC(C)(C(=O)Nc1nncs1)C(c1ccccc1)c1ccc2c(cnn2-c2ccc(O)cc2)c1 (racemic) | 271 nM | 69% | < 30% | > 10000 nM | – | > 5000 nM | < 30%
CC(C)Cn1ncc2cc(C(c3ccccc3)C(C)(C)C(=O)Nc3nncs3)ccc21 (racemic) | 114 nM | 76% | < 30% | > 10000 nM | – | 1820 nM | 77%
CC(C)CCn1ncc2cc(C(c3ccccc3)C(C)(C)C(=O)Nc3nncs3)ccc21 (racemic) | 45 nM | 96% | 66% | 132 nM | 5.7 nM | 49 nM | 87%
CC(C)(C(=O)Nc1nncs1)C(c1ccccc1)c1ccc2c(cnn2CCO)c1 (racemic) | 550 nM | 32% | – | – | – | 1050 nM | 27%
CC(C)(C(=O)Nc1nncs1)C(c1ccccc1)c1ccc2c(cnn2-c2ccccc2)c1 (racemic) | 20 nM | 73% | – | – | – | – | –
CC(C)(C(=O)Nc1nncs1)C(c1ccccc1)c1ccc2c(cnn2-c2ccc(F)cc2)c1 (racemic) | 23 nM | 81% | – | – | 18 nM | – | –
CC(C)(C(=O)Nc1nccs1)C(c1ccccc1)c1ccc2c(cnn2-c2ccc(F)cc2)c1 (racemic) | 4.1 nM | 79% | – | – | 15 nM | – | –
CC(C)(C(=O)Nc1nccs1)C(c1ccncc1)c1ccc2c(cnn2-c2ccc(F)cc2)c1 (racemic) | – | 60% | – | – | – | – | –
CC(C)(C(=O)Nc1nncs1)C(c1ccccc1)c1ccc2c(cnn2C2CCCCCC2)c1 (racemic) | – | 85% | 60% | – | – | – | 86%
CC(C)CC(c1ccc2c(cnn2-c2ccc(F)cc2)c1)C(C)(C)C(=O)Nc1nncs1 (racemic) | – | 60% | – | – | – | – | –
CC(C)n1ncc2cc(C(c3ccccc3)C(C)(C)C(=O)Nc3nncs3)ccc21 (racemic) | – | 82% | < 30% | – | – | – | 44%
Cc1csc(NC(=O)C(C)(C)C(c2ccccc2)c2ccc3c(cnn3-c3ccc(F)cc3)c2)n1 (racemic) | – | 74% | – | – | – | – | –
CC(C(=O)Nc1nncs1)C(c1ccccc1)c1ccc2c(cnn2-c2ccc(F)cc2)c1 (single isomer, unassigned; diastereomer 1) | – | 42% | – | – | – | – | –
CC(C(=O)Nc1nncs1)[C@@H](c1ccccc1)c1ccc2c(cnn2-c2ccc(F)cc2)c1 (single isomer, unassigned; diastereomer 2) | – | 103% | 76% | – | – | – | –
CC(C(=O)Nc1nncs1)[C@@H](c1ccccc1)c1ccc2c(cnn2-c2ccc(F)cc2)c1 (single isomer, unassigned; diastereomer 3) | – | 106% | 122% | – | – | – | –
CC(C(=O)Nc1nncs1)C(c1ccccc1)c1ccc2c(cnn2-c2ccc(F)cc2)c1 (single isomer, unassigned; diastereomer 4) | – | 89% | 100% | – | – | – | –
